5 molecules from ChEMBL document CHEMBL1129461 (J Med Chem, 1996) can be followed below.

Usually IC50 stands for the concentration that gives 50% inhibition.

Test [1] addresses Protein kinase C gamma type (Homo sapiens, UniProt P05129). Briefly: Evaluated against recombinant human Protein kinase C gamma. The essentials:
(§1)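 Recombinant human PKC isozymes expressed in SF9 cells via baculovirus, partly purified (50–90%). 32P transfer from 30 μM [32P]ATP to 200 μg/mL histone IIIS in 20 mM Hepes pH 7.5, 10 mM MgCl2, EGTA, CaCl2, phosphatidylserine, and diacylglycerol at the isozyme-dependent level giving half-maximal activation. 10 min at 30 °C, TCA stop, filter counting. No-lipid background subtracted.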

The target of test [2] is Protein kinase C delta type (Homo sapiens, UniProt Q05655). Put plainly: Evaluated against recombinant human Protein kinase C delta. In a few lines:
as §1

Test [3] concerns the target T1, Protein kinase C epsilon type (Homo sapiens, UniProt Q02156).
T1 sequence (Q02156 whole entry): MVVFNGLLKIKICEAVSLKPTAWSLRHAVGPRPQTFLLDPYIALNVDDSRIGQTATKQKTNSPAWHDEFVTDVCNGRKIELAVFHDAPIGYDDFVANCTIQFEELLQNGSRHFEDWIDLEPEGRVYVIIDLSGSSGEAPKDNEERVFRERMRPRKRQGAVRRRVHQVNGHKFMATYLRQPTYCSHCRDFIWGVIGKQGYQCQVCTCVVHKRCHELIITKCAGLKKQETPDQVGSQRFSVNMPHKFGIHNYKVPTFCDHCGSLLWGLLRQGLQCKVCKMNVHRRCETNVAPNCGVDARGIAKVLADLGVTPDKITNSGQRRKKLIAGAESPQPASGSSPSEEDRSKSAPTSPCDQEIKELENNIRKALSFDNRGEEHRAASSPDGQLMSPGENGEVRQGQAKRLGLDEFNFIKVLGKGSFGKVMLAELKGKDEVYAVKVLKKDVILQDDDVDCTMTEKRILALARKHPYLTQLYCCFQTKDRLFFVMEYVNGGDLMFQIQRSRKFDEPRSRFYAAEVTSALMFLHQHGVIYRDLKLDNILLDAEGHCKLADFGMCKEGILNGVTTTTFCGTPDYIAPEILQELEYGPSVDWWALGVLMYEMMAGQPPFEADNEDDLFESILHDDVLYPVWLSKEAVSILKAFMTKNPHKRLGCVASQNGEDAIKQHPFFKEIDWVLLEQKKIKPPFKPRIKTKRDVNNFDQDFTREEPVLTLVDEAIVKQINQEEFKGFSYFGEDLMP
Briefly: Evaluated against recombinant human Protein kinase C epsilon. In a few lines: as §1

The target of test [4] is Protein kinase C alpha type (Homo sapiens, UniProt P17252). Put plainly: Evaluated against recombinant human Protein kinase C alpha. In a few lines: as §1
For test [5], the target named is T2, Protein kinase C beta type (Homo sapiens, UniProt P05771). Put plainly: Evaluated against recombinant human Protein kinase C beta 1. In a few lines: as §1
T2 sequence (P05771 whole entry): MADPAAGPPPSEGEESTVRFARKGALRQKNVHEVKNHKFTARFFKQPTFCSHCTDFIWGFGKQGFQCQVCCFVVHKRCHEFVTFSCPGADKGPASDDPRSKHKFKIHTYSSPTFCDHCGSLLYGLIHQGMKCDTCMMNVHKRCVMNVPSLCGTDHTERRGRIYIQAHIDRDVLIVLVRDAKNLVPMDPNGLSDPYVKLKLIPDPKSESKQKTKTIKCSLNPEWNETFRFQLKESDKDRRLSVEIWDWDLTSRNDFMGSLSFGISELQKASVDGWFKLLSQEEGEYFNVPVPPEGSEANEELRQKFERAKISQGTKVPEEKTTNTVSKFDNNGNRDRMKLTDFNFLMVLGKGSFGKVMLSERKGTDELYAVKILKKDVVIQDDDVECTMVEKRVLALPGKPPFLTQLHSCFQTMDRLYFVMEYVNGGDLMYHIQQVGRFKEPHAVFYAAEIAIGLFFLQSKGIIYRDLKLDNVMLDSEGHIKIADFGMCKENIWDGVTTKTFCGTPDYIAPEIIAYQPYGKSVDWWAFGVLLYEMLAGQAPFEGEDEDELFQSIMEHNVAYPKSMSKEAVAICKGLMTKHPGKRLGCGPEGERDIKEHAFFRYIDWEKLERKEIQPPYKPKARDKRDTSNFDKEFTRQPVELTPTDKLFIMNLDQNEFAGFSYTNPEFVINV
The target of test [6] is T3, Protein kinase C eta type (Homo sapiens, UniProt P24723). Briefly: Evaluated against recombinant human Protein kinase C eta. In a few lines:
as §1

In test [7] the target is Proto-oncogene tyrosine-protein kinase Src (Homo sapiens, UniProt P12931). Put plainly: Inhibition of src Protein Tyrosine Kinase. The essentials:
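p60src tyrosine kinase with Raytide peptide substrate, run by the supplier's protocol except that Triton X-100 replaced Brij 35.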

Test [8] addresses T2, Protein kinase C beta type. Briefly: Evaluated against recombinant human Protein kinase C beta 2. The essentials: as §1
Test [9] can be described thus: Evaluated against bovine heart Protein Kinase A (PKA).
Test [10] in a line: Inhibition of rat brain Ca 2+/Calmodulin dependent kinase. The essentials:
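Ca2+/calmodulin kinase isolated from rat brain homogenate; 50 mM Tris-HCl pH 7.5, 5 mM β-mercaptoethanol, 400 μM EGTA, 700 μM CaCl2, 10 mM MgCl2, 200 μg/mL histone type HA, 30 μM [γ-32P]ATP, inhibitor in DMSO. Room temperature 10 min, ice-cold TCA plus BSA stop, precipitate filtered and β-counted.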

The nature of test [11]: Inhibition of rat brain Casein kinase II. In a few lines: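 Casein kinase II isolated from rat brain homogenate; 20 mM Tris-HCl pH 7.5, 5 mM NaF, casein substrate, 10 mM MgCl2, 30 μM [γ-32P]ATP, inhibitor in DMSO. Room temperature 10 min, stopped with ice-cold TCA plus BSA; precipitate filtered onto glass fiber and β-counted.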
In test [12] the target is T3, Protein kinase C eta type. Briefly: Inhibition of recombinant human Protein kinase C eta. In a few lines: as §1
Test [13] addresses neutrophil superoxide release (Homo sapiens). Put plainly: Inhibition of neutrophil superoxide release.

T3 sequence (P24723 whole entry): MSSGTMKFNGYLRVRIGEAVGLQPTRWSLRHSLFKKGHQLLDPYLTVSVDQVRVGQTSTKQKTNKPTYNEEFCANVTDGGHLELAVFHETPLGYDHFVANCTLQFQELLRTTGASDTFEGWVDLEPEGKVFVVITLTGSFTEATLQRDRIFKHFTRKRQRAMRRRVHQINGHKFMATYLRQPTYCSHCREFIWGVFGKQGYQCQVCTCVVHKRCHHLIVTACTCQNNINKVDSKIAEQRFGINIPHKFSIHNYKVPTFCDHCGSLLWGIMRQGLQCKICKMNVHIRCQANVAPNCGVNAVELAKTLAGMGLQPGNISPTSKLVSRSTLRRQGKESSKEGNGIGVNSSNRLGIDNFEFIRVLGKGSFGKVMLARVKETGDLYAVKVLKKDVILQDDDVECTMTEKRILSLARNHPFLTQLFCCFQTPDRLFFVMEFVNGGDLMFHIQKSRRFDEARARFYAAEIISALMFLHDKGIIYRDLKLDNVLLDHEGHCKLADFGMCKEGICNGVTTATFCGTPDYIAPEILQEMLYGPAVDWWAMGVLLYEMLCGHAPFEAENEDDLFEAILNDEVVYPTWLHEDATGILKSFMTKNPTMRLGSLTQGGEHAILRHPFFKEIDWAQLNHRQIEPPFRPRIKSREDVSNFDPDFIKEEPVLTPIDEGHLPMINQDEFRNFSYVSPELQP
Chain of Protein kinase C delta type (Q05655 whole entry): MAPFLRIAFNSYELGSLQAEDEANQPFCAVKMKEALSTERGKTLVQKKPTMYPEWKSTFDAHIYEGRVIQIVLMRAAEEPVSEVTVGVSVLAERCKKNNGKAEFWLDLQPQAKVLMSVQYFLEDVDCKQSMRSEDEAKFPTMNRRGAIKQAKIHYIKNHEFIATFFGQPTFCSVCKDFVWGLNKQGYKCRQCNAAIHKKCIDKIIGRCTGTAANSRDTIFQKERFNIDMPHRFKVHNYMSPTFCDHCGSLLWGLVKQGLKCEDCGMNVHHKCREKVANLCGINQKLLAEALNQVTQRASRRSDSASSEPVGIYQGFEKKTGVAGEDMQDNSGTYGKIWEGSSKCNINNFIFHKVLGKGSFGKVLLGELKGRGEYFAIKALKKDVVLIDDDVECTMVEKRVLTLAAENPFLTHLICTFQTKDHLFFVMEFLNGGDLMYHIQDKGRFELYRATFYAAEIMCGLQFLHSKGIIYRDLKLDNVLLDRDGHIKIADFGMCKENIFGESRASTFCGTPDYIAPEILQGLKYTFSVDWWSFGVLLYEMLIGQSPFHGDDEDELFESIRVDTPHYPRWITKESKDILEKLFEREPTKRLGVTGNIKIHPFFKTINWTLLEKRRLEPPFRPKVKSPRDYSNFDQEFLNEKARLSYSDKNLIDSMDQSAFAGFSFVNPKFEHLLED
Chain of Proto-oncogene tyrosine-protein kinase Src (P12931 2-536 limits assumed): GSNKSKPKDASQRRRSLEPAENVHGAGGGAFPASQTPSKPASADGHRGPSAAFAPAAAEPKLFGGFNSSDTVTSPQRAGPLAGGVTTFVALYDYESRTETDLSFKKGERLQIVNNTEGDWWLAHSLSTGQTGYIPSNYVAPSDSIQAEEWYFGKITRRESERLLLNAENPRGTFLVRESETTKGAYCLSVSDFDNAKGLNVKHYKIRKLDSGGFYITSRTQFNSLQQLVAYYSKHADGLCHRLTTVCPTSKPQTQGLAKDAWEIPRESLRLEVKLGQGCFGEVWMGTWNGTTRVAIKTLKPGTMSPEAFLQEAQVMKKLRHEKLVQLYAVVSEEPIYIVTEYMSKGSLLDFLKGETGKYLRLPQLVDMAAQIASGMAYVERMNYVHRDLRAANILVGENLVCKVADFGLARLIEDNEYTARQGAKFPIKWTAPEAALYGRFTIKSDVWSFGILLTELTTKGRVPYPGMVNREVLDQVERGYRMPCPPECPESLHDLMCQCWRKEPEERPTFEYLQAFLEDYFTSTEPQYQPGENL

On to `O=C(OCC(Cc1ccc(O)cc1)NS(=O)(=O)c1ccccc1)c1cc(O)c(C(=O)c2c(O)cccc2C(=O)O)c(O)c1` (configuration not stated), for which the IC50 came out at 220 nM in [1]; 40 nM in [2]; 320 nM in [3]; 110 nM in [4]; 220 nM in test [5]; 20 nM in test [6]. Further, the IC50 was more than 12500 nM in test [7]; 30 nM in [8]; more than 50000 nM in test [9]; 32000 nM in test [10]; more than 50000 nM in test [11].
Turning to `CC(CCc1ccc(O)cc1)OC(=O)c1cc(O)c(C(=O)c2c(O)cccc2C(=O)O)c(O)c1` (configuration not stated), the IC50 in [1] came to 250 nM; in test [2] it was 30 nM; in test [3], 280 nM; in [4], 410 nM; in test [5], 40 nM; in test [6] it was 20 nM. Also, the half-maximal inhibitory concentration (IC50) was 30 nM in [8], more than 50000 nM in [9], more than 50000 nM in test [10] and more than 50000 nM in test [11].
For `O=C(OCC(NS(=O)(=O)c1ccccc1)c1ccc(O)cc1)c1cc(O)c(C(=O)c2c(O)cccc2C(=O)O)c(O)c1` (configuration not stated), the IC50 in test [1] is 4800 nM; in [2] it was 1900 nM; in test [3], more than 50000 nM; in test [4], more than 50000 nM; in [12], 3300 nM; in [5], 11000 nM. For the same molecule, the half-inhibitory concentration (IC50) was 2800 nM in [8] and more than 50000 nM in test [9].
Regarding `COC(=O)c1cccc(O)c1C(=O)c1c(O)cc(C(=O)OC[C@@H](Cc2ccc(O)cc2)NS(=O)(=O)c2ccccc2)cc1O`, the 50% inhibitory concentration (IC50) in test [13] turned out to be 930 nM; in [1], 4500 nM; in [2], 360 nM; in [3] it was 38000 nM; in test [4], 18000 nM; in [5], 2200 nM. The IC50 in test [6] was less than 50 nM; in [8], 340 nM; in test [9], more than 50000 nM.
With `O=C(N[C@@H]1CNCCC[C@H]1OC(=O)c1cc(O)c(C(=O)c2c(O)cccc2C(=O)O)c(O)c1)c1ccc(O)cc1` [BALANOL], the IC50 is 20 nM in [2], more than 10000 nM in test [7], 40 nM in [9] and 30 nM in test [10].
